Published values of several laboratories.
Lines come from different studies, so protocols differ.
Medium: plasma

Compound	test system	conditions	endpoint	result
CO[C@H]1CC[C@H](N2C(=O)CNc3ncc(-c4ccc(C(C)(C)O)nc4)nc32)CC1	human	oral, 45 mg, patients	Vd/F	186 L
COc1cc(C(=O)NC2CCN(C)CC2)c(F)cc1Nc1ncc(C(F)(F)F)c(Oc2cccc3c2C(=O)N(C)C3)n1	human	oral, 25 mg, single dose, patients	Vd/F	331 L
c1cnc2ccc(Nc3nc(NC4CC4)c4nc[nH]c4n3)cc2c1	human	oral, 200 mg/m², patients	Vd/F	267 L
Cc1cc(Nc2cc(N3CCN(C)CC3)nc(/C=C/c3ccccc3)n2)n[nH]1	human	oral, 200 mg/m², multiple doses, patients	Vd/F	907 L
C[C@@]1(c2cc(NC(=O)c3ccc(C#N)cn3)ccc2F)C=CSC(N)=N1	human	oral, 10 mg, single dose	Vd/F	210 L
CC(C)(Sc1ccncc1-c1ccc(C#N)c2ccccc12)C(=O)O	male human	oral, 5 mg, single dose, fed, healthy volunteers	Vd/F	625 L
COc1ccc([C@@H]2CN(C(=O)[C@@H](O)CO)C[C@@]2(C)[C@@H](C)O)cc1OC1CN(c2ccc(C)cn2)C1	human	oral, 5 mg, single dose, healthy volunteers	Vd/F	46.4 L
CCNCCCNC/C=C\CNCCCNCC	human	intravenous, 100 mg, patients, infusion	Vd	1.17 L/kg
